Test results from ChEMBL document CHEMBL4354837 (J Med Chem, 2020).
The source made the active and inactive calls. The calls are words filed in the database; no cut-off is given here. Square brackets hold non-standard residues; d marks the D form. Peptide text beside a SMILES is read from it. Dap = NC[C@H](N)C(=O)O

Tests used:
Melanocortin receptor 4 [1] = molecular target: T1, Melanocortin receptor 4 (Homo sapiens, UniProt P32245); test: Inverse agonist activity at human melanocortin receptor 4 expressed in HEK293 cells assessed as inhibition of basal cAMP accumulation incubated for 2 hrs by cAMP Alpha-screen assay; format: functional, cell-based
T1 sequence (P32245 whole entry): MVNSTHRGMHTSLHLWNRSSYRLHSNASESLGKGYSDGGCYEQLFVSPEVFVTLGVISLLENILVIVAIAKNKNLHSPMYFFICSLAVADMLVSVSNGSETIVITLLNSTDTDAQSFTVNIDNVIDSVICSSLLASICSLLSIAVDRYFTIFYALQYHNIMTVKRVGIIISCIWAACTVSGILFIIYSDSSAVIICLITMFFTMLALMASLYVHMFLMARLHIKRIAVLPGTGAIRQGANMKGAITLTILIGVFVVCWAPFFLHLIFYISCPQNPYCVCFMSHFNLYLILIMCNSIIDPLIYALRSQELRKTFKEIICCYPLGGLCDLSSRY
Summary of the method: (§1)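 AlphaScreen cAMP assay in stably transfected HEK293 cells, with 10,000 cells/well in IBMX-containing HBSS/HEPES buffer pH 7.4. Peptide alone, up to 100 μM, 2 h at room temperature in the dark, then 2 h lysis/detection. Inverse agonism taken as percent decrease of cAMP from basal, relative to maximal NDP-MSH signal, at 100 μM. Duplicates, three independent experiments.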

[2] = molecular target: Melanocyte-stimulating hormone receptor (Mus musculus) (UniProt Q01727); test: Agonist activity at mouse melanocortin receptor 1 expressed in HEK293 cells assessed as stimulation of cAMP accumulation at 100 uM incubated for 2 hrs by cAMP Alpha-screen assay relative to control; format: functional, cell-based
Melanocyte-stimulating hormone receptor (Mus musculus), sequence (Q01727 whole entry, looked up): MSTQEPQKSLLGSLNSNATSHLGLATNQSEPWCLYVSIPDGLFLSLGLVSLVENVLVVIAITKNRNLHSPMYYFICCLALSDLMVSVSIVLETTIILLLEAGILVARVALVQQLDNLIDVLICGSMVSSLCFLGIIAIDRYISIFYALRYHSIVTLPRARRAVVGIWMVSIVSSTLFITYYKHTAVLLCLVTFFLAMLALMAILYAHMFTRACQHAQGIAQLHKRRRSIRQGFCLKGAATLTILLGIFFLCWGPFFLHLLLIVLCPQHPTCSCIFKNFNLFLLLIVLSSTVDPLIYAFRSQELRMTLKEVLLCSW

Melanocortin receptor 3 [3] = molecular target: T2, Melanocortin receptor 3 (Mus musculus, UniProt P33033); test: Agonist activity at mouse melanocortin receptor 3 expressed in HEK293 cells assessed as stimulation of cAMP accumulation incubated for 2 hrs by cAMP Alpha-screen assay; format: functional, cell-based
T2 sequence (P33033 whole entry): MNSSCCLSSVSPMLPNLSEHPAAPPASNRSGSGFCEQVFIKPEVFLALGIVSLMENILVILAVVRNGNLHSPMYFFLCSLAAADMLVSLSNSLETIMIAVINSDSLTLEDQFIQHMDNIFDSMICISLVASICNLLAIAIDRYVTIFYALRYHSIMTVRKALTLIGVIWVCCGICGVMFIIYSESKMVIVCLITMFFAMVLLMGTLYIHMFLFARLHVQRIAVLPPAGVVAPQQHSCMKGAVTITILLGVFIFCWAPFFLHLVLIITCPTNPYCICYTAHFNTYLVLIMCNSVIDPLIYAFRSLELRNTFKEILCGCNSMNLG

[4] = molecular target: Melanocortin receptor 4 (Mus musculus) (UniProt P56450); test: Agonist activity at mouse melanocortin receptor 4 expressed in HEK293 cells assessed as stimulation of cAMP accumulation at 100 uM incubated for 2 hrs by cAMP Alpha-screen assay relative to control; format: functional, cell-based
Melanocortin receptor 4 (Mus musculus), sequence (P56450 whole entry): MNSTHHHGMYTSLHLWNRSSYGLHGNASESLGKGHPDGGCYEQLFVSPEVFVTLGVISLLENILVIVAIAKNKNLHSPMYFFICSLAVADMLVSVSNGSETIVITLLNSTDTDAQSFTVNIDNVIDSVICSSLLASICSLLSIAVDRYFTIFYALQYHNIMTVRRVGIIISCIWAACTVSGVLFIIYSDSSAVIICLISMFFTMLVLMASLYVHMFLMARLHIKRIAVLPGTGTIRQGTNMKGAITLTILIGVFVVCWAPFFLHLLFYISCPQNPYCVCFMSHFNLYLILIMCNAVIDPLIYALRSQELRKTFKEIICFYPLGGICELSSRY

Melanocortin receptor 5 [5] = molecular target: T3, Melanocortin receptor 5 (Mus musculus, UniProt P41149); test: Agonist activity at mouse melanocortin receptor 5 expressed in HEK293 cells assessed as stimulation of cAMP accumulation incubated for 2 hrs by cAMP Alpha-screen assay; format: functional, cell-based
T3 sequence (P41149 whole entry): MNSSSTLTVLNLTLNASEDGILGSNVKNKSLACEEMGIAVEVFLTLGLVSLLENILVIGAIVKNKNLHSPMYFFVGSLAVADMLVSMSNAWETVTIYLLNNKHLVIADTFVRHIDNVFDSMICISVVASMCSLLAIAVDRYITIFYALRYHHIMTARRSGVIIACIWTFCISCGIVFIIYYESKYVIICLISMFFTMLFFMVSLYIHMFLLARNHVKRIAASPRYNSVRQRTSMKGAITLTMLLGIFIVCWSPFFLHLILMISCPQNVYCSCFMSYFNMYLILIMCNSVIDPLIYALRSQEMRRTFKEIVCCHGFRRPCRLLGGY

[6] = molecular target: Melanocyte-stimulating hormone receptor (Mus musculus) (UniProt Q01727); test: Ratio of IC50 for MDE6-82-3c to IC50 for test compound for displacement of [125I]-NDP-MSH from mouse melanocortin receptor 1 expressed in HEK293 cell mebranes incubated for 1 hr by automatic gamma counting method
Summary of the method: (§2)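 Cells washed, lysed 10 min with 0.1 M NaOH/1% Triton X-100, then gamma-counted. Specific binding defined with unlabelled NDP-MSH and normalized to it. Duplicate wells, two experiments. IC50 by non-linear fit. Fold difference taken relative to the Asn-parent macrocycle control.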

[7] = molecular target: Melanocortin receptor 3 (Mus musculus) (UniProt P33033); test: Ratio of IC50 for MDE6-82-3c to IC50 for test compound for displacement of [125I]-NDP-MSH from mouse melanocortin receptor 3 expressed in HEK293 cell mebranes incubated for 1 hr by automatic gamma counting method; summary of the method: as §2
Melanocortin receptor 3 (Mus musculus), sequence (P33033 whole entry): as the sequence (P33033 whole entry) above

[8] = molecular target: Melanocortin receptor 4 (Mus musculus) (UniProt P56450); test: Ratio of IC50 for MDE6-82-3c to IC50 for test compound for displacement of [125I]-NDP-MSH from mouse melanocortin receptor 4 expressed in HEK293 cell mebranes incubated for 1 hr by automatic gamma counting method; summary of the method: as §2
[9] = molecular target: Melanocortin receptor 5 (Mus musculus) (UniProt P41149); test: Ratio of IC50 for MDE6-82-3c to IC50 for test compound for displacement of [125I]-NDP-MSH from mouse melanocortin receptor 5 expressed in HEK293 cell mebranes incubated for 1 hr by automatic gamma counting method; summary of the method: as §2
Melanocortin receptor 5 (Mus musculus), sequence (P41149 whole entry): as the sequence (P41149 whole entry) above

Melanocortin receptor 4 [10] = molecular target: T1, Melanocortin receptor 4; test: Ratio of IC50 for MDE6-82-3c to IC50 for test compound for displacement of [125I]-NDP-MSH from human melanocortin receptor 4 expressed in HEK293 cell membranes incubated for 1 hr by automatic gamma counting method; summary of the method: as §2
[11] = molecular target: Melanocortin receptor 3 (Mus musculus) (UniProt P33033); test: Agonist activity at mouse melanocortin receptor 3 expressed in HEK293 cells assessed as stimulation of cAMP accumulation at 100 uM incubated for 2 hrs by cAMP Alpha-screen assay relative to control; format: functional, cell-based
[12] = molecular target: T4, Melanocyte-stimulating hormone receptor (Mus musculus, UniProt Q01727); test: Agonist activity at mouse melanocortin receptor 1 expressed in HEK293 cells assessed as stimulation of cAMP accumulation incubated for 2 hrs by cAMP Alpha-screen assay; format: functional, cell-based
T4 sequence (Q01727 whole entry): as the sequence (Q01727 whole entry, looked up) above

Melanocortin receptor 4 [13] = molecular target: T5, Melanocortin receptor 4 (Mus musculus, UniProt P56450); test: Agonist activity at mouse melanocortin receptor 4 expressed in HEK293 cells assessed as stimulation of cAMP accumulation incubated for 2 hrs by cAMP Alpha-screen assay; format: functional, cell-based
T5 sequence (P56450 whole entry): as the sequence (P56450 whole entry) above

[14] = molecular target: Melanocortin receptor 5 (Mus musculus) (UniProt P41149); test: Inverse agonist activity at mouse melanocortin receptor 5 expressed in HEK293 cells assessed as inhibition of basal cAMP accumulation at 100 uM incubated for 2 hrs by cAMP Alpha-screen assay relative to control; format: functional, cell-based; summary of the method: as §1
[15] = molecular target: T4, Melanocyte-stimulating hormone receptor; test: Displacement of [125I]-NDP-MSH from mouse melanocortin receptor 1 expressed in HEK293 cell mebranes incubated for 1 hr by automatic gamma counting method; format: cell-based; summary of the method: as §2
Melanocortin receptor 3 [16] = molecular target: T2, Melanocortin receptor 3; test: Displacement of [125I]-NDP-MSH from mouse melanocortin receptor 3 expressed in HEK293 cell mebranes incubated for 1 hr by automatic gamma counting method; format: cell-based
Melanocortin receptor 5 [17] = molecular target: T3, Melanocortin receptor 5; test: Displacement of [125I]-NDP-MSH from mouse melanocortin receptor 5 expressed in HEK293 cell mebranes incubated for 1 hr by automatic gamma counting method; format: cell-based
[18] = molecular target: Melanocortin receptor 5 (Mus musculus) (UniProt P41149); test: Inverse agonist activity at mouse melanocortin receptor 5 expressed in HEK293 cells assessed as inhibition of basal cAMP accumulation incubated for 2 hrs by cAMP Alpha-screen assay relative to control; format: functional, cell-based; settings: concentration not given here; summary of the method: as §1
[19] = molecular target: Melanocyte-stimulating hormone receptor (Mus musculus) (UniProt Q01727); test: Ratio of IC50 for MDE6-82-1c to IC50 for test compound for displacement of [125I]-NDP-MSH from mouse melanocortin receptor 1 […] incubated for 1 hr by automatic gamma counting method
[20] = molecular target: Melanocortin receptor 3 (Mus musculus) (UniProt P33033); test: Ratio of IC50 for MDE6-82-1c to IC50 for test compound for displacement of [125I]-NDP-MSH from mouse melanocortin receptor 3 expressed in HEK293 cell mebranes incubated for 1 hr by automatic gamma counting method
Summary of the method: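 Whole stably transfected HEK293 cells (>90% confluent) incubated 1 h at 37°C, 5% CO2, in DMEM with 0.1% BSA. […] Cells washed, lysed with NaOH/Triton X-100, and counted by gamma counter. Specific binding normalized to nonradioactive NDP-MSH. IC50 from duplicates in two experiments (mean ± SD). Fold difference taken against the Dap-containing parent control.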

[21] = molecular target: Melanocortin receptor 4 (Mus musculus) (UniProt P56450); test: Ratio of IC50 for MDE6-82-1c to IC50 for test compound for displacement of [125I]-NDP-MSH from mouse melanocortin receptor 4 […] incubated for 1 hr by automatic gamma counting method
[22] = molecular target: Melanocortin receptor 5 (Mus musculus) (UniProt P41149); test: Ratio of IC50 for MDE6-82-1c to IC50 for test compound for displacement of [125I]-NDP-MSH from mouse melanocortin receptor 5 […] incubated for 1 hr by automatic gamma counting method
Melanocortin receptor 4 [23] = molecular target: T1, Melanocortin receptor 4; test: Ratio of IC50 for MDE6-82-1c to IC50 for test compound for displacement of [125I]-NDP-MSH from human melanocortin receptor 4 […] incubated for 1 hr by automatic gamma counting method; format: cell membranes
Melanocortin receptor 4 [24] = molecular target: T1, Melanocortin receptor 4; test: Antagonist activity at human melanocortin receptor 4 expressed in HEK293 cells assessed as inhibition of NDP-MSH-induced cAMP accumulation incubated for 2 hrs by cAMP Alpha-screen assay based Schild analysis; format: functional, cell-based; settings: read-out: pA2 (converted)
Melanocortin receptor 3 [25] = molecular target: T2, Melanocortin receptor 3; test: Antagonist activity at mouse melanocortin receptor 3 expressed in HEK293 cells assessed as inhibition of NDP-MSH-induced cAMP accumulation incubated for 2 hrs by cAMP Alpha-screen assay based Schild analysis; format: functional, cell-based; settings: read-out: pA2 (converted)
Summary of the method: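 NDP-MSH (10−6 to 10−12) plus antagonist at 10,000, 5,000, 1,000 and 500 nM, 2 h dark at room temperature. AlphaScreen cAMP read after lysis/bead step 2 h. Schild pA2; duplicates, at least three independent experiments.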

Melanocortin receptor 4 [26] = molecular target: T5, Melanocortin receptor 4; test: Antagonist activity at mouse melanocortin receptor 4 expressed in HEK293 cells assessed as inhibition of NDP-MSH-induced cAMP accumulation incubated for 2 hrs by cAMP Alpha-screen assay based Schild analysis; format: functional, cell-based; settings: read-out: pA2 (converted)

Structure (SMILES) | Activity (Melanocortin receptor 4 [1]) | Activity [2] [%] | EC50 (Melanocortin receptor 3 [3]) [µM] | Activity [4] [%] | EC50 (Melanocortin receptor 5 [5]) [µM] | Ratio IC50 [8] | Ratio IC50 (Melanocortin receptor 4 [10]) | EC50 (Melanocortin receptor 4 [13]) [µM] | IC50 (Melanocortin receptor 5 [17]) [µM] | Ratio IC50 [19] | Ratio IC50 [20] | Ratio IC50 [21] | Ratio IC50 (Melanocortin receptor 4 [23]) | further results
CC(C)[C@@H]1NC(=O)[C@H](CC(N)=O)NC(=O)[C@H](Cc2ccccc2)NC(=O)[C@H](Cc2ccccc2)NC(=O)[C@H](CCCNC(=N)N)NC(=O)[C@@H]2CCCN2C(=O)[C@H]2CCCN2C(=O)[C@H](Cc2ccccc2)NC1=O (cyclo(PRFFNVF[dP])) | Active | 23 | > 100 | 16 | > 100 | 2 | 3 | – | – | – | – | – | – | Ratio IC50 [6]: 2; Ratio IC50 [7]: 3; Ratio IC50 [9]: 2
CC(C)[C@@H]1NC(=O)[C@H](CN)NC(=O)[C@H](Cc2ccccc2)NC(=O)[C@H](Cc2ccccc2)NC(=O)[C@H](CCCNC(=N)N)NC(=O)[C@@H]2CCCN2C(=O)[C@H]2CCCN2C(=O)[C@H](Cc2ccccc2)NC1=O | Active | 79 | – | 37 | > 100 | – | – | – | – | – | – | – | – | Activity [11]: 27%
C[C@@H]1NC(=O)[C@H](CC(N)=O)NC(=O)[C@H](Cc2ccccc2)NC(=O)[C@H](Cc2ccc(O)cc2)NC(=O)[C@H](CCCNC(=N)N)NC(=O)[C@@H]2CCCN2C(=O)[C@H]2CCCN2C(=O)[C@H](Cc2ccccc2)NC1=O (cyclo(PRYFNAF[dP])) | Active | – | > 100 | – | – | 100 | 2000 | > 100 | > 100 | – | – | – | – | EC50 [12]: > 100 µM; inhibition [14]: 35%; IC50 [15]: > 100 µM; IC50 (Melanocortin receptor 3 [16]): > 100 µM
C[C@@H]1NC(=O)[C@H](CN)NC(=O)[C@H](Cc2ccccc2)NC(=O)[C@H](Cc2ccccc2)NC(=O)[C@H](CCCNC(=N)N)NC(=O)[C@@H]2CCCN2C(=O)[C@H]2CCCN2C(=O)[C@H](Cc2ccccc2)NC1=O | Active | – | – | – | – | – | – | – | – | – | – | – | – | inhibition [18]: 15%
C[C@@H]1NC(=O)[C@H](CN)NC(=O)[C@H](Cc2ccccc2)NC(=O)[C@H](Cc2ccccc2)NC(=O)[C@H](Cc2c[nH]cn2)NC(=O)[C@@H]2CCCN2C(=O)[C@H]2CCCN2C(=O)[C@H](Cc2ccccc2)NC1=O (cyclo(PHFF[Dap]AF[dP])) | inactive | 56 | > 100 | – | > 100 | – | – | > 100 | – | 5 | 5 | 500 | 400 | Ratio IC50 [22]: 7
C[C@@H]1NC(=O)[C@H](CC(N)=O)NC(=O)[C@H](Cc2ccccc2)NC(=O)[C@H](Cc2ccccc2)NC(=O)[C@H](CCCNC(=N)N)NC(=O)[C@@H]2CCCN2C(=O)[C@H]2CCCN2C(=O)[C@H](Cc2ccccc2)NC1=O | – | – | – | – | – | – | – | – | – | – | – | – | – | inhibition [18]: 10%
C[C@@H]1NC(=O)[C@H](CN)NC(=O)[C@H](Cc2ccccc2)NC(=O)[C@H](Cc2ccccc2)NC(=O)[C@H](CS)NC(=O)[C@@H]2CCCN2C(=O)[C@H]2CCCN2C(=O)[C@H](Cc2ccccc2)NC1=O (cyclo(PCFF[Dap]AF[dP])) | inactive | – | – | 42 | > 100 | – | – | – | > 100 | 6 | 15 | 5200 | 2100 | Kb (Melanocortin receptor 4 [24]): > 10 µM; Activity [11]: 29%; Kb (Melanocortin receptor 3 [25]): > 10 µM; Kb (Melanocortin receptor 4 [26]): > 10 µM
C[C@@H]1NC(=O)[C@H](CC(N)=O)NC(=O)[C@H](Cc2ccccc2)NC(=O)[C@H](Cc2ccccc2)NC(=O)[C@H](Cc2c[nH]cn2)NC(=O)[C@@H]2CCCN2C(=O)[C@H]2CCCN2C(=O)[C@H](Cc2ccccc2)NC1=O | Active | 23 | > 100 | – | > 100 | 300 | 300 | > 100 | > 100 | – | – | – | – | Kb (Melanocortin receptor 3 [25]): > 10 µM; IC50 [15]: > 100 µM; IC50 (Melanocortin receptor 3 [16]): > 100 µM
C[C@@H]1NC(=O)[C@H](CN)NC(=O)[C@H](Cc2ccccc2)NC(=O)[C@H](Cc2ccc(O)cc2)NC(=O)[C@H](CCCNC(=N)N)NC(=O)[C@@H]2CCCN2C(=O)[C@H]2CCCN2C(=O)[C@H](Cc2ccccc2)NC1=O (cyclo(RYF[Dap]AF[dP]P)) | Active | 48 | > 100 | – | > 100 | – | – | > 100 | – | 4 | 9 | 70 | 100 | Ratio IC50 [22]: 20
